Legend:
Type in all cases: functional
[1] = test system: Aphis craccivora; experiment: Insecticidal activity against apterous adult stage of Aphis craccivora (cowpea aphid) in horsebean leaves assessed as mortality at 500 mg/l at 25 +/-1 degC treated for 5 secs measured after 24 hr by leaf-dip method
How it was run: (§1)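 Leaf-dip assay: horsebean leaves carrying 40-60 apterous adults were dipped in diluted compound, excess liquid was blotted off with filter paper, and they were held at 25 ± 1 °C, 50% RH. Controls were water containing Triton X-100. Mortality was scored 24 h after treatment, with three repetitions per treatment. Data were adjusted and subjected to probit analysis.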

[2] = test system: Aphis craccivora; experiment: Insecticidal activity against apterous adult stage of Aphis craccivora (cowpea aphid) in horsebean leaves assessed as mortality at 25 +/-1 degC treated for 5 secs measured after 24 hr by leaf-dip method; how it was run: as §1
[3] = test system: Mythimna separata; experiment: Insecticidal activity against second instar larval stage of Mythimna separata (Oriental armyworm) in compound pretreated corn leaves assessed as mortality at 500 mg/l at 25 +/-1 degC after 48 hr
[4] = test system: Mythimna separata; experiment: Insecticidal activity against second instar larval stage of Mythimna separata (Oriental armyworm) in compound pretreated corn leaves assessed as mortality at 25 +/-1degC after 48 hr
[5] = test system: Nilaparvata lugens; experiment: Toxicity ratio of imidacloprid LC50 to compound LC50 for macropterous adult stage of imidaclopride-resistant Nilaparvata lugens (brown planthopper) after 48 hr by microtopical application technique
How it was run: (§2)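 Toxic ratio is imidacloprid's baseline-toxicity LC50 divided by the compound's LC50. LC50 values come from topical application of acetone solutions (0.08 μL droplet, prothorax notum, CO2 anesthesia) to unmated macropterous females aged 2-3 days, about 30 per concentration, three repeats. Insects were reared on seedlings at 25 ± 1 °C, and values were derived by probit analysis.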

[6] = test system: Nilaparvata lugens; experiment: Toxicity ratio of imidacloprid LC50 to compound LC50 for macropterous adult stage of imidaclopride-sensitive Nilaparvata lugens (brown planthopper) after 48 hr by microtopical application technique; how it was run: as §2
[7] = test system: Nilaparvata lugens; experiment: (§3) Insecticidal activity against macropterous adult stage of imidaclopride-resistant Nilaparvata lugens (brown planthopper) assessed as concentration required to induce mortality per pest at 25 +/-1 degC applied topically to the prothorax notum of insect prior to rearing on rice seedlings measured after 48 hr by microtopical application technique
How it was run: (§4)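 Microtopical application on unmated macropterous adult females aged 2-3 days. Compounds were serially diluted in acetone, and a 0.08 μL droplet was applied to the prothorax notum under CO2 anesthesia. About 30 insects were used per concentration, with three repeats; controls received acetone. Insects were then reared on soilless seedlings at 25 ± 1 °C, 16/8 h light/dark. LC50 (ng/pest) was obtained from probit regression lines.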

[8] = test system: Nilaparvata lugens; experiment: as §3, with “imidaclopride-sensitive” for “imidaclopride-resistant”; how it was run: as §4

## O=[N+]([O-])/C=C1/NCCN1Cc1ccc(Cl)nc1
[1]
  mortality at 500 µg/mL: 100%
[2]
  LC50: 5.12 µM
[3]
  mortality at 500 µg/mL: 100%
[4]
  LC50: 70.9 µM

## O=[N+]([O-])C1=C2N(Cc3ccccc3)CCN2[C@@H]2CC[C@H]1O2
[1]
  mortality at 500 µg/mL: 13.6%
[3]
  mortality at 500 µg/mL: 0%

## O=[N+]([O-])C1=C2N(Cc3ccc(Cl)cc3)CCN2[C@@H]2CC[C@H]1O2
[1]
  mortality at 500 µg/mL: 95.7%
[3]
  mortality at 500 µg/mL: 0%

## O=[N+]([O-])/C(=C1/NCCN1Cc1ccc(Cl)nc1)C(O)/C=C(\C1=NCCN1Cc1ccc(Cl)nc1)[N+](=O)[O-] (configuration not stated)
[1]
  mortality at 500 µg/mL: 78.1%
[3]
  mortality at 500 µg/mL: 100%
[4]
  LC50: 195 µM

## COC(/C=C(\C1=NCCN1Cc1ccc(Cl)nc1)[N+](=O)[O-])/C(=C1\NCCN1Cc1ccc(Cl)nc1)[N+](=O)[O-] (configuration not stated)
[1]
  mortality at 500 µg/mL: 97.7%
[3]
  mortality at 500 µg/mL: 100%

## O=[N+]([O-])/C(=C/C/C=C(\C1=NCCN1Cc1ccc(Cl)nc1)[N+](=O)[O-])C1=NCCN1Cc1ccc(Cl)nc1
[1]
  mortality at 500 µg/mL: 100%
[2]
  LC50: 9.51 µM
[3]
  mortality at 500 µg/mL: 100%
[4]
  LC50: 28 µM

## O=[N+]([O-])C1=C2N(Cc3ccc(Cl)nc3)CCN2[C@@H]2CC[C@H]1O2
[5]
  RatioLC50: 40.4
[6]
  RatioLC50: 1.77
[7]
  LC50: 0.4925 ng
[8]
  LC50: 0.0742 ng
[1]
  mortality at 500 µg/mL: 100%
[2]
  LC50: 4.71 µM
[3]
  mortality at 500 µg/mL: 100%
[4]
  LC50: 38.7 µM

## O=[N+]([O-])C1=C2N(Cc3cnc(Cl)s3)CCN2[C@@H]2CC[C@H]1O2
[1]
  mortality at 500 µg/mL: 100%
[2]
  LC50: 8.83 µM
[3]
  mortality at 500 µg/mL: 100%
[4]
  LC50: 49.6 µM

## O=[N+]([O-])/N=C1\NCCN1Cc1ccc(Cl)nc1 [IMIDACLOPRID]
[5]
  RatioLC50: 1
[6]
  RatioLC50: 1
[7]
  LC50: 22.1614 ng
[8]
  LC50: 0.1316 ng
[1]
  mortality at 500 µg/mL: 100%
[2]
  LC50: 35 µM
[3]
  mortality at 500 µg/mL: 100%
[4]
  LC50: 125 µM

Source: ChEMBL document CHEMBL3045003, “Divalent and oxabridged neonicotinoids constructed by dialdehydes and nitromethylene analogues of imidacloprid: design, synthesis, crystal structure, and insecticidal activities” (2010)
